Source: PubChem BioAssay (several laboratories)
Hits are enriched below; roughly 1.3% of the tested compounds scored in any of these assays.
LANA DNA inh: blocks KSHV LANA C-terminal domain binding to DNA; MBP-C-LANA/FAM-LBS DNA binding, fluorescence polarization; inhibition, % at 9 µM; hit rate 0.078% among 340,000;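 active = highest replicate inhibition at or above 60% at 9 µM, even if other replicates fall short; inactive = all replicates below 60% inhibition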;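 note: 0% = neutral control wells and 100% = 4 µM acridine orange control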
MEX-5 binding: C. elegans MEX-5 TCR-2 RNA binding activity. hit rate 0.38% among 300,000. activity score (negative = inhibition of binding), % at 10 µM. Q9XUB2. MEX-5/FITC-TCR2 RNA binding, fluorescence polarization; hits give low values;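 active = inhibition past about -25% in most replicates, and total fluorescence under double the plate's negative control median, limit read from the data; inconclusive = replicates evenly split on the limit, or fluorescence at least double controls; inactive = too little inhibition in most replicates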;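 note: 0% = DMSO and -100% = 5 µM competing unlabeled TCR2 RNA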
Target sequence (Q9XUB2 whole entry, looked up): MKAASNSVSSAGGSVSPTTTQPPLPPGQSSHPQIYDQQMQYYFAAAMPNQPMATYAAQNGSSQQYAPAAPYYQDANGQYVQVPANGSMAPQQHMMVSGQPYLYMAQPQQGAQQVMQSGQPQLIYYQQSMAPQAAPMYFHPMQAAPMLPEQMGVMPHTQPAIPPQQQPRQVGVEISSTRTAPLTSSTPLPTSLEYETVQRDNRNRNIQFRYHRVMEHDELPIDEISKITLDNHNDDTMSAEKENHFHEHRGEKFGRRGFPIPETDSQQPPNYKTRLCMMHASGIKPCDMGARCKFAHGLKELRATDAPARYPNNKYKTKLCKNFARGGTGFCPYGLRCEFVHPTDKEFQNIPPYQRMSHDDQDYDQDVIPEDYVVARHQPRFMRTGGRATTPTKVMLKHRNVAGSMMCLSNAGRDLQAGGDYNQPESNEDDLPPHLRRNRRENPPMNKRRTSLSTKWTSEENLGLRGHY
T cell modulator: T cell immune modulators affecting CD8 T cell-vesicle binding; 2C CD8+ T cell-vesicle binding, flow cytometry; hits give low values; response (vesicle binding), % at 7 µM; hit rate 0.068% among 330,000; AID 2052;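 active = response, share of CD8 T cells binding vesicles, and their 90th percentile fluorescence all below set limits, cut at about 80% in these data, passing the limit was not always enough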;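 note: values below 100% mean blocked vesicle binding to the CD8+ T cells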
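Benchmarks: naked versus QL9-loaded vesicles / Assay system: purified 2C TCR transgenic mouse naive CD8+ T cells / Technique: high-throughput flow cytometry with anti-B7-1 and anti-CD8 staining / Timing: Cell–vesicle co-incubation 1.5 h at 37 °C, staining 20 min on ice / Read-out: percent CD8+ FL2 mean versus row control / Probe or stimulus: QL9-loaded Drosophila micro-vesicles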
GRK2 aptamer HTS: blocks RNA aptamer binding to human GRK2; P25098; bead flow cytometry, FAM-aptamer displacement from GRK2; inhibition of aptamer binding, % at 10 µM; hit rate 0.59% among 330,000; AID 488847;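 active = inhibition of aptamer binding above 40%, roughly 3 SD of noise, on plates passing a quality check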;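 note: median bead fluorescence of bound FAM aptamer so fluorescent compounds give negative values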
EBV gp42 block: blocks Epstein-Barr virus glycoprotein 42 binding. Q1HVG2. Fluorescence polarization binding assay, mP read-out. inhibition, % (tested at 21.74 µM). hit rate 0.42% among 220,000. AID 1085; in the data active = inhibition above about 50%
Keap1 Nrf2 FP: disrupts human Keap1 binding to Nrf2 peptide. inhibition, % at 9.4 µM. Q14145. Keap1 Kelch-Nrf2 peptide fluorescence polarization, 1536-well. hit rate 0.15% among 340,000; in the data active = inhibition above about 12%; inconclusive = no clear call, values can overlap the other calls; inactive = below about 7.3%;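 note: human Keap1 Kelch domain with fluorescein labeled Nrf2 9mer peptide probe; 0% = neutral control wells and 100% = peptide positive control; higher means more block of Keap1 binding to Nrf2 peptide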
Active calls of the source: *; i = inactive; ? = inconclusive; / = not tested or not shown.

SMILES | LANA DNA inh | MEX-5 binding | T cell modulator | GRK2 aptamer HTS | EBV gp42 block | Keap1 Nrf2 FP
CCCCn1c(N)c(N(Cc2ccccc2OC)C(=O)CSCC(=O)Nc2cccc(C)c2)c(=O)[nH]c1=O | 0.1 | -11.4 | 132.7 | 0.0 | / | 1.1
CCOC(=O)/C(C#N)=C/c1ccc(-c2ccsc2C(=O)OC)o1 | -1.2 | -54.7* | 252.7 | 0.0 | 44.7 | -8.3
Cc1nc2c3ccccc3nc(NNC(=O)CCC(=O)NCCC(C)C)n2n1 | 1.6 | -4.3 | 0.0 | 0.0 | -7.1 | -5.4
Cc1nc(NC(=O)c2cc3c(C)nn(-c4ccccc4)c3s2)sc1C(=O)Nc1ccccc1 | -2.4 | -1.2 | 257.4 | 0.0 | -31.4 | -0.2
Cc1[nH]nc(NNC(=O)c2ccccc2)c1[N+](=O)[O-] | 0.0 | -83.3* | 316.8 | 1.0 | -2.8 | -0.4
Cc1c(NC(=O)Nc2ccc(Cl)c(Cl)c2)sc(=S)n1C | -0.8 | -2.4 | 334.4 | 2.0 | / | -7.2
Cn1nc(C(=O)NCCc2ccc3c(c2)OCCO3)c2ccccc2c1=O | 1.0 | / | / | / | / | -0.5
Fc1ccc(/C=N/NC2=Nc3cccc4cccc2c34)cc1 | 1.0 | -5.4 | 138.6 | 0.0 | 56.9* | 3.1
COC(=O)COc1ccc2c(c1)O/C(=C\c1ccco1)C2=O | 6.4 | -0.2 | 442.4 | 1.0 | / | -8.1
Brc1ccc(C2=CC(c3cccs3)n3ncnc3N2)cc1 (stereo unspecified) | 101.0* | -51.0* | 336.7 | 1.0 | 161.3* | 55.4*
Cc1cn(-c2cc(C(=O)Nc3ccc(C)c(NC(=O)N4CCNC4=O)c3)cc(C(F)(F)F)c2)cn1 | -0.3 | 0.7 | 597.2 | 0.0 | -6.6 | -2.0
CSc1nc(SCC(=O)O)c2sc3nc(-c4ccccc4)c4c(c3c2n1)CCC4 | 25.9 | -3.6 | / | / | 53.2* | -49.7
Cc1nn(-c2ccccc2)c(N2CCCC2)c1/C=N/NC(=O)c1cc(-c2cccnc2)nc2ccccc12 | -0.3 | -28.2* | i | 0.0 | -0.6 | -2.7
O=C(Nc1ccccc1F)c1coc(=O)c(Br)c1 | 87.3* | -55.9* | 254.5 | 0.0 | 3.6 | 3.9
COc1ccc(/C=C(\C#N)c2nc3ccc(C)cc3[nH]2)cc1Oc1ccc(C(F)(F)F)cc1[N+](=O)[O-] | -0.2 | -57.6* | 286.0 | 4.0 | -2.9 | -1.7
CCOC(=O)C1=C(COC(=O)CNS(=O)(=O)c2c(F)cc(F)cc2Br)NC(=O)NC1C (stereo unspecified) | 2.2 | / | / | / | / | -4.5
CN1C(=O)c2ccccc2NC(=O)[C@]12O[C@@H]2c1cccc(O)c1 | 24.1 | -43.8* | 258.6 | 4.0 | 16.3 | -10.4
CCCCOCC1CC(CC#CCN2CCCCC2)C(=O)O1 (stereo unspecified) | 1.2 | / | / | / | -19.4 | 0.0
CCOc1ccc(Nc2ccc(N)c(S(=O)(=O)O)c2)cc1 | 87.9* | / | / | / | / | 6.9
CC1CCCC(C)N1C(=O)c1ccc(CS(=O)(=O)c2ccccc2)cc1 (stereo unspecified) | -0.8 | -1.5 | 216.3 | 0.0 | / | -0.5
COc1ccc(C2c3ccc(O)cc3Oc3ncn(Cc4ccco4)c(=N)c32)cc1OC (stereo unspecified) | 1.5 | -28.8* | 173.7 | 0.0 | -4.1 | -2.2
CCOc1ccc(/C=c2\sc3nc(-c4ccco4)nn3c2=O)cc1OCC | 3.3 | -30.5* | 358.5 | 1.0 | 47.5 | -3.4
O=C(NNC(=O)c1sccc1-n1cccc1)c1cccc(Cl)c1 | 0.2 | 1.1 | 175.1 | 3.0 | 67.2* | -4.5
CCOc1cc(Br)c(/C=C2/C(=O)N(C)C(=S)N2CC(=O)OC)cc1OC | 2.7 | -31.8* | 136.4 | 2.0 | -6.4 | -1.2
COc1ccc(NC(=O)/C(C#N)=C/c2ccc(Br)o2)cc1 | -1.3 | 0.0 | 582.4 | 67.0* | 7.9 | 2.3
SMILES | LANA DNA inh | MEX-5 binding | T cell modulator | GRK2 aptamer HTS | EBV gp42 block | Keap1 Nrf2 FP
O=C(CSc1nnc2ccccn12)NC(=O)NC1CCCCC1 | -1.0 | -1.2 | 440.2 | 0.0 | 0.1 | -0.1
COC(=O)c1c(NC(=O)COC(=O)c2ccc(Cl)nc2)sc(C)c1C | 0.7 | 1.8 | 48.6* | 1.0 | / | 5.2
CCN(CC)C(=O)CSc1nnc2nnc3cc(C)ccc3n12 | 8.9 | -4.2 | 132.2 | 1.0 | 30.9 | 8.4
CCOC(=O)C1CCN(C(=O)CCC(=O)NNc2nc3ccccc3c3nc(C)nn23)CC1 | 0.7 | -48.0* | 611.0 | 0.0 | / | -3.3
Cc1cc(C)n(C(=O)Cc2cn3ccsc3n2)n1 | -0.9 | -0.6 | 72.2* | 0.0 | -8.9 | -4.3
Cc1[nH][nH]c(=O)c1C(c1ccc(O)c([N+](=O)[O-])c1)c1c(C)[nH][nH]c1=O | 0.7 | -48.4* | 228.8 | 37.0 | -2.8 | -1.5
O=C(O)CNC(=S)N(Cc1cccs1)C1CCCCC1 | 0.6 | -0.4 | 119.5 | 2.0 | -13.3 | -5.1
C=CCN=c1scc(-c2ccco2)n1/N=C/c1ccc(O)c(O)c1O | -1.2 | -28.3* | 106.2 | 3.0 | -4.3 | 0.0
